Assay outcomes as filed in PubChem.
GalR3 antagonist = blocks the human galanin receptor 3; 360,000 compounds, 0.44% hits; inhibition, % at 3 µM; HEK293 GalR3-CNG cAMP membrane potential fluorescence; galR3 body fused to GalR1 C-terminus;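 active means inhibition above the screen-wide average plus 3 SD, cut at about 13% in these data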;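 further: forskolin and galanin both at EC90 stimulate the cells; cAMP rise reported by CNG channel membrane potential dye signal; 0% = forskolin plus galanin with DMSO and 100% = forskolin alone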
CHO parental Ca = counter-screen: ATP calcium response change in parental CHO cells; parental CHO-K1, ATP-induced calcium, Fluo-8 fluorescence; inhibition, % at 5.6 µM; 330,000 compounds, 0.63% hits; AID 463079;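 active means inhibition above that plate's mean sample inhibition plus 3 SD, cut at about 26% in these data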;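 further: 0% = ATP-challenged DMSO wells and 100% = DMSO wells without ATP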
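Material – parental CHO cells · Reagent – ATP stimulus · Compound – single nominal dose of 5.6 µM per compound · Detection – Fluo-8 fluorescence · Read-out basis – percent inhibition of calcium signal · Controls – ATP-challenged DMSO wells low, unchallenged DMSO wells high · Repeats – no replicates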
TAAR1 ag = human TAAR1 agonism | Q96RJ0 | CHO RD-HGA16 TAAR1, Fluo-8 calcium fluorescence; vehicle wells 0%, saturating PEA agonist 100% | activation, % at 3 µM | 360,000 compounds, 0.99% hits;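 active means activation above the mean activation of all test compounds in the run plus 3 SD, cut at about 38% in these data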
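Assay system: CHO-derived RD-HGA16 cells with stable Gα16 and human TAAR1; timing: 17-24 h seeding, 75 min 37 °C dye, 30 min RT; read-out: % activation from peak over basal fluorescence ratio, DMSO-to-PEA scaled; measured by: kinetic Fluo-8 calcium fluorescence; benchmarks: low control DMSO, high control PEA (EC100); doses: 3 µM single concentration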
TAAR1 antag = antagonists of human TAAR1; Q96RJ0; CHO RD-HGA16 TAAR1, Fluo-8 calcium fluorescence, antagonist; inhibition, % at 3 µM; 360,000 compounds, 1.5% hits; AID 624466;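 active means inhibition above a per-plate cutoff, the mean inhibition of test compounds on that plate plus 3 SD, cut at about 49% in these data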;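 further: 0% = DMSO plus EC80 beta-PEA response and 100% = DMSO alone without agonist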
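Material: CHO RD-HGA16 cells bearing hTAAR1; compound dosing: one-point dosing, 3 µM nominal final; schedule: dye loading 75 min at 37 °C, then 30 min room temperature; measured by: calcium fluorescence with Fluo-8; control set: vehicle and agonist controls; replication: n of 1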
OX1R antag-1 = antagonists of human orexin 1 receptor (OX1R); OX1R-expressing cells, FRET antagonist read-out; inhibition, % at 6.6 µM; O43613; 330,000 compounds, 1.8% hits; in the data active means inhibition mostly above about 38%, no sharp cut-off; inactive means mostly below about 40%;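 further: 0% = agonist challenge alone and 100% = reference antagonist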
Target sequence (O43613 whole entry, looked up): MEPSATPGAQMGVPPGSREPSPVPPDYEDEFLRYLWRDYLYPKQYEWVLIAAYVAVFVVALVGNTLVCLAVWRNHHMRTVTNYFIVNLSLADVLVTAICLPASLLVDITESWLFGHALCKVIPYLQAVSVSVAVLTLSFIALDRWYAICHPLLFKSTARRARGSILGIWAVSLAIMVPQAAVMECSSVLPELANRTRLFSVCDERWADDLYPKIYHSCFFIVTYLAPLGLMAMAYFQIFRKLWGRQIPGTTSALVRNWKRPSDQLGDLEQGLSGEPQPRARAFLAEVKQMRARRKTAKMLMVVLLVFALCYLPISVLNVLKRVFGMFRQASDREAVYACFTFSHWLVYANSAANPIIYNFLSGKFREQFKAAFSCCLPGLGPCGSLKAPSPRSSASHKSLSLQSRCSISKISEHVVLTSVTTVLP
OX1R antag-2 = blocks the human orexin 1 receptor; CHO/OX1R cells, Fluo-8 calcium fluorescence, orexin A; inhibition, % at 5 µM; 330,000 compounds, 0.43% hits; AID 434989;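 active means inhibition above its plate's threshold, mean inhibition of all tested compounds on the plate plus 3 SD, cut at about 37% in these data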;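 further: 0% = orexin A challenge wells and 100% = SB-334867-A antagonist wells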
Starred values were filed as active, the others as inactive; . = no result shown. Compounds with a hit are over-represented: about 4.3% of the library has one in this group of screens.

SMILES	GalR3 antagonist	CHO parental Ca	TAAR1 ag	TAAR1 antag	OX1R antag-1	OX1R antag-2
O=C(CN1C(=O)S/C(=C/c2ccccn2)C1=O)N1CCOCC1	0	-1	3	-12	55*	-5
O=C(OCC(=O)N1CCCC1)c1cc(Cl)ccc1[N+](=O)[O-]	-9	-10	4	3	54	-3
CCN(CC)S(=O)(=O)c1cccc(C(=O)N/N=C/c2ccc([N+](=O)[O-])o2)c1	-6	-5	2	18	73*	-16
Cc1ccc(C2=NS(=O)(=O)N(C)C(C(=O)NCc3cccs3)=C2)cc1	.	-4	9	27	10	-20
CCc1nnc(NC(=O)CSc2nnc(CNC(=O)c3ccccc3F)n2C)s1	-10	1	2	0	10	-13
COc1ccc(CNCCC(c2ccc(OC)cc2)c2ccccc2OC)cc1 (stereo not drawn)	-12	-15	17	11	8	-23
CC(C)(C)OC(=O)N1CCC(C(=O)Nc2cccc(C(=O)NC3CC3)c2)CC1	-6	.	1	4	.	.
CC(=O)Nc1ccc2nc3c(=O)n(C)c(=O)n(C)c3nc2c1	-6	-7	1	-15	60*	3
Nc1nc2c(nc(SCc3ccccc3Br)n2[C@@H]2O[C@H](CO)[C@@H](O)[C@H]2O)c(=O)[nH]1	-10	.	1	1	.	.
O=C(c1cc(COc2cccc3cccnc23)on1)N1CCC[C@H]1CO	-5	.	2	-12	.	.
COc1ccccc1/C=N/NC(=O)c1cccc(NC(=O)c2ccccc2C)c1	-10	-11	10	44	21	-25
CN(CCc1ccccc1)C(=O)c1ccc(NC(=O)Cc2ccc(NC(=O)C3CCCN(C(=O)C4CCCC4)C3)cc2)cc1 (stereo not drawn)	-7	.	-1	-3	.	.
CC1(C)SC(=S)N(/N=C/c2ccccc2)C1N(O)C(=O)Nc1ccc([N+](=O)[O-])cc1 (stereo not drawn)	-4	21	44*	-6	42	20
CC1=NN(C(N)=S)C(=O)C1N=Nc1c(C)cc(C)cc1C (stereo not drawn)	-3	-2	3	-7	13	-6
O=C(CCCN1C(=O)/C(=C/c2cccs2)SC1=S)Nc1ccccc1O	-5	14	2	21	61*	0
O=C(CCSCc1ccc(Cl)cc1)NCCC1=CCCCC1	-2	-9	4	0	20	-12
COc1cc(OC)cc(C(=O)NCCNc2nc3cc(C)cc(C)c3cc2C#N)c1	-6	-24	-2	4	53*	3
O=C1c2ccc(-c3ccc4c(c3)C(=O)N(CCCO)C4=O)cc2C(=O)N1CCCO	-2	-2	7	-18	59*	-12
O=C(NCCc1ccccn1)C(F)(F)C(F)(F)C(F)(F)C(F)(F)C(F)(F)C(F)(F)C(F)(F)C(F)F	-11	-4	41*	-1	25	-11
CC(C)(C)OC(=O)NCc1ccc(NC(=O)c2nc[nH]c2C(=O)NCCNC(=O)c2[nH]cnc2C(=O)Nc2ccc(CNC(=O)OC(C)(C)C)cc2)cc1	.	-3	.	.	3	8
c1ccc(Cc2cnc(N3CCN(Cc4csc5ccccc45)CC3)nc2)cc1	-6	.	2	-12	.	.
COc1ccc(N(CC(=O)N2CCc3ccccc3C2)S(C)(=O)=O)cc1	-3	-13	42*	2	1	-14
O=C(Nc1ccc(S(=O)(=O)N2CCOCC2)cc1)c1cc(-c2cc(Cl)ccc2O)n[nH]1	1	13	20	56*	16	2
Cc1occc1-c1nnc(SCC(=O)Nc2nc(C(C)(C)C)cs2)o1	-7	36*	22	18	25	13
Cc1csc(=O)n1CC(=O)OCc1cccc2ccccc12	0	-23	6	16	46*	2
SMILES	GalR3 antagonist	CHO parental Ca	TAAR1 ag	TAAR1 antag	OX1R antag-1	OX1R antag-2
CC(Sc1nnnn1C)C(=O)NC1CCCC1 (stereo not drawn)	-3	-8	3	14	11	-10
CCc1cc(-c2nnn(CCC3COCCO3)c2CC)cc(CC)c1-c1cn(Cc2ccc3ccccc3c2)nn1 (stereo not drawn)	-1	.	2	5	.	.
COc1cc(N2CCCC2)c(OC)cc1/C=C(/C#N)c1cccc(F)c1	.	51*	.	.	15	46*
CCN(CC)C(=O)Cn1c(C)c(/C=C/c2cc[n+](C)cc2)c2ccccc21	-6	-16	-1	-2	72*	-1
COc1ccc(N2CCN(Cc3nc(-c4ccc(Cl)cc4Cl)no3)CC2)cc1	-5	-14	-1	5	7	-9
CC(C)c1ccc(NC(=O)COC(=O)[C@@H]2CCCN2C(=O)c2cccs2)cc1	-9	-19	6	26	5	-9
Cc1cc(C(=O)N/N=C/c2ccc(OC(=O)c3ccccc3Br)cc2)n[nH]1	-2	-2	13	54*	2	-6
Cc1ccc(S(=O)(=O)N2[C@@H](c3ccc(Cl)cc3)C(C(=O)O)=CC[C@H]2c2cccc(Cl)c2)cc1	2	9	1	-9	10	-21
CC1(C)Oc2cc(N)c([N+](=O)[O-])cc2O1	2	11	5	-1	43	-10
CCOC(=O)COc1ccc(S(=O)(=O)Nc2ccc(C)cc2)cc1	-8	-1	50*	7	3	4
CC(C)(C)OC(=O)CNC(=O)c1[nH]cnc1C(=O)Nc1ccc(CNC(=O)OC(C)(C)C)cc1	0	-34	27	59*	12	-46
CCc1ccc(-c2cc(C)no2)cc1S(=O)(=O)NCc1ccccc1OC	0	7	-3	-25	36	15
CCCCCCCCC[n+]1cccc2c3ccccc3ccc21	.	86*	.	.	76	94*
CCc1c2c(nc3ccc(OC(=O)N4CCC(N5CCCCC5)CC4)cc13)-c1cc3c(c(=O)n1C2)COC(=O)[C@]3(O)CC	.	-5	0	-1	53*	-25
COc1ccc(Cl)cc1C(=O)CSc1nnnn1C1CCCCC1	-3	52*	15	14	52*	27
COc1cc(CNCc2ccccn2)ccc1OCc1ccc(Cl)c(Cl)c1	-3	-2	33	-3	17	-17
Cc1c(C(=O)NCCc2ccccc2)oc2ccc(S(=O)(=O)N3CCOCC3)cc12	1	5	38*	29	5	12
CN(c1ccccc1)S(=O)(=O)c1cccc(NC(=O)CN2CCCc3ccccc32)c1	-2	33*	0	-1	24	12
CCc1ccccc1N1CC(C(=O)N2Cc3ccccc3CC2C(N)=O)CC1=O (stereo not drawn)	2	-6	0	-1	-3	-7
Cc1nc2ccccc2c(=O)n1CCc1ccccc1	-11	-10	4	5	33	-12
COc1ccc(C(=O)N[C@H](C(=O)NCCc2ccc3c(c2)OCCO3)C(C)C)cc1	-8	-26	-1	-3	2	-29
O=c1c2ccccc2nc2c3ccccc3cnn12	-5	-10	5	7	41*	-19
CC(C)OCCCNc1nc(-c2ccccc2)nc2ccccc12	-13	-17	2	32	51*	23
C[C@H](O)[C@@H]1CN2CCc3c([nH]c4ccccc34)[C@@H]2C[C@@H]1N(C)C(=S)NCCc1ccccc1	-5	.	78*	66*	.	.
